{"source": "paper PMC3747594", "about": "(ACS Chemical Biology, 2013)", "key": {"K2P2.1 (TREK-1) [1]": {"system": "K2P2.1 (TREK-1)", "conditions": "at 1.6 mM; cited from earlier work"}, "K2P2.1 (TREK-1)-3G": {"biological_target": "T1, K2P2.1 (TREK-1)-3G (Mus musculus, UniProt P97438)", "T1 sequence (P97438 16-426)": "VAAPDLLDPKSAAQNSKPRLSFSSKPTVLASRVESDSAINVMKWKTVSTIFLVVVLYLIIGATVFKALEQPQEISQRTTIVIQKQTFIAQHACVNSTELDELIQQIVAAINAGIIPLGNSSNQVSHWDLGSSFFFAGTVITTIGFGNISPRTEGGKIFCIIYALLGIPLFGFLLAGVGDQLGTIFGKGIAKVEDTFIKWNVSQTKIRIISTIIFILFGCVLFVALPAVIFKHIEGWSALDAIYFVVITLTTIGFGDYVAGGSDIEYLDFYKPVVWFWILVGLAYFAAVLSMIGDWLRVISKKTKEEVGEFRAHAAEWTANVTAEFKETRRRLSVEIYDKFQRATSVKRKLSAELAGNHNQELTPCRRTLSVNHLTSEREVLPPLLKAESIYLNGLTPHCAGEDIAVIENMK", "assay": "Two-electrode voltage clamp in Xenopus oocytes, 3G mutant", "format": "cell-based, Murine"}, "K2P2.1 (TREK-1) [2]": {"biological_target": "T2, K2P2.1 (TREK-1) (Mus musculus, UniProt P97438)", "T2 sequence (P97438 1-411 isoform P97438-2)": "T1 sequence (P97438 16-426) with V1M", "assay": "Whole cell patch clamp in HEK-293T cells, K2P2.1", "format": "cell-based, Murine"}, "Kv7.2 (KCNQ2)": {"biological_target": "Kv7.2 (KCNQ2) (Homo sapiens, UniProt O43526)", "sequence (O43526 whole entry)": "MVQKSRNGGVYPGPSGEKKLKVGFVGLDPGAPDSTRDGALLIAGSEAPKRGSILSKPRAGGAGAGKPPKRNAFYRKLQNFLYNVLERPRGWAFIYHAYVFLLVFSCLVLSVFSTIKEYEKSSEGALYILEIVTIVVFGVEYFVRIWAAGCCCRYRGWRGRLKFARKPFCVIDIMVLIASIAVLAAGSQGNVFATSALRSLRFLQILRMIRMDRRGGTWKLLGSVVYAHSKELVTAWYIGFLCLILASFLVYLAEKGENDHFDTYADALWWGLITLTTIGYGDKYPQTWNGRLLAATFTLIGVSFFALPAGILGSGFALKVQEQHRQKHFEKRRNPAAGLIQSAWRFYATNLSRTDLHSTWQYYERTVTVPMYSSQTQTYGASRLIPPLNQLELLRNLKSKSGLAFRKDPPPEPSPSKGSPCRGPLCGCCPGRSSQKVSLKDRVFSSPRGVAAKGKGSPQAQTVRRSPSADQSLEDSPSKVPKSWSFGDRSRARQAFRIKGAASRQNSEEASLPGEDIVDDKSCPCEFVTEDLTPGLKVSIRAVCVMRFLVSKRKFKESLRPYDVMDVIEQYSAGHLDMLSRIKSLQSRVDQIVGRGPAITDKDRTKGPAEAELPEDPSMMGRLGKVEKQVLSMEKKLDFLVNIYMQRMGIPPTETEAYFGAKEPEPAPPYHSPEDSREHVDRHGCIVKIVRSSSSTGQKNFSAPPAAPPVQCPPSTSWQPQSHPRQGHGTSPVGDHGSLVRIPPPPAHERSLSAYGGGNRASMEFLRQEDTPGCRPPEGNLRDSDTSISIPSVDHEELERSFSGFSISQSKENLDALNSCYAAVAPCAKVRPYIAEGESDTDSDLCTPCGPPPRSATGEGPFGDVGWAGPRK", "assay": "Two-electrode voltage clamp in Xenopus oocytes, Kv7.2", "format": "cell-based", "conditions": "at 100 μM"}, "K2P3.1 (TASK-1)": {"biological_target": "K2P3.1 (TASK-1) (Mus musculus, UniProt O35111)", "sequence (O35111 whole entry)": "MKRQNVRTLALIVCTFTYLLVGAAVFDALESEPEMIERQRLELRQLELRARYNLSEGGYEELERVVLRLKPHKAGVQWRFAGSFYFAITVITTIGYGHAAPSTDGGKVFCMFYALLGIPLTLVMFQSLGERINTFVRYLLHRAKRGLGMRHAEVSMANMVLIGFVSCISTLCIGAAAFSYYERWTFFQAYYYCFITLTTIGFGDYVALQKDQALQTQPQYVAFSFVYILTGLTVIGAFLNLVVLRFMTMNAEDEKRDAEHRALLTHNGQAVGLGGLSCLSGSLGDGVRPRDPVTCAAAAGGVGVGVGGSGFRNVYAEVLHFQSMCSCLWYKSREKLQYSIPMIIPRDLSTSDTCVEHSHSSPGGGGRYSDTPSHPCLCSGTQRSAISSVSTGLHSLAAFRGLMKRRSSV", "assay": "Two-electrode voltage clamp in Xenopus oocytes, K2P3.1", "format": "cell-based, Murine", "conditions": "at 100 μM compound", "in_short": "(§1)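 Murine channel cDNAs in pGEMHE/pMO were expressed in Xenopus oocytes and recorded by two-electrode voltage clamp. Bath contained 2 mM [K+]o at pH 7.4. Currents were elicited by a −150 to 50 mV ramp from a −80 mV holding potential. Responses were normalized to basal channel activity and fit with a modified Hill equation (EC50, Imax/Imin, Hill coefficient H). Values are mean ± SD or SEM from ≥2 independent experiments.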"}, "K2P4.1 (TRAAK)": {"biological_target": "T3, K2P4.1 (TRAAK) (Mus musculus, UniProt O88454)", "T3 sequence (O88454 1-398)": "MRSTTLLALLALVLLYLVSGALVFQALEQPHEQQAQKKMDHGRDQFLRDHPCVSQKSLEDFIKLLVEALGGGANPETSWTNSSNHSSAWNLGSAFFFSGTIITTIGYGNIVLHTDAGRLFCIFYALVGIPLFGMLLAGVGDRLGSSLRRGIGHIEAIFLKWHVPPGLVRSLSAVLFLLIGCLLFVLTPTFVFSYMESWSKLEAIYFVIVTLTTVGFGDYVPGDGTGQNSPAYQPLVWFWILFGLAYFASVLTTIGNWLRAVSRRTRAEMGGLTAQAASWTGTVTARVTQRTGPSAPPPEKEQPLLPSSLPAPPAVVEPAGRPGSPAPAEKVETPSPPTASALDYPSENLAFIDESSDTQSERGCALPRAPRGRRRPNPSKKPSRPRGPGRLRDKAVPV", "assay": "Two-electrode voltage clamp in Xenopus oocytes, K2P4.1", "format": "cell-based, Murine", "in_short": "as §1"}, "K2P2.1 (TREK-1) W275S": {"biological_target": "T4, K2P2.1 (TREK-1) W275S (Mus musculus, UniProt P97438, W290S)", "T4 sequence (P97438 1-411 isoform P97438-2 W275S)": "T1 sequence (P97438 16-426) with V1M, W275S", "assay": "Two-electrode voltage clamp in Xenopus oocytes, W275S mutant", "format": "cell-based, Murine", "in_short": "as §1"}, "K2P18.1 (TRESK)": {"biological_target": "T5, K2P18.1 (TRESK) (Mus musculus, UniProt Q6VV64)", "T5 sequence (Q6VV64 1-394)": "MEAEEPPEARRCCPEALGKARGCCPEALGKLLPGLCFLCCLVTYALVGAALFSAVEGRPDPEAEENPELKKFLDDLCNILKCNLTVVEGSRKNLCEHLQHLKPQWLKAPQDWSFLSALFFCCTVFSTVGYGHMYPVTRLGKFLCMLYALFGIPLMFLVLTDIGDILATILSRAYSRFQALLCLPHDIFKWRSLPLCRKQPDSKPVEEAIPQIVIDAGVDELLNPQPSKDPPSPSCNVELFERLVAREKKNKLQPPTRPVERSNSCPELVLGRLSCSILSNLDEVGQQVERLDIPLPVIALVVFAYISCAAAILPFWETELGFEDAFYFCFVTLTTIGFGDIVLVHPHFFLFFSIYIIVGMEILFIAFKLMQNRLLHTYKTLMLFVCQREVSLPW", "assay": "Two-electrode voltage clamp in Xenopus oocytes, K2P18.1", "format": "cell-based, Murine", "conditions": "at 100 μM compound", "in_short": "as §1"}, "K2P2.1 (TREK-1) G137I": {"biological_target": "T6, K2P2.1 (TREK-1) G137I (Mus musculus, UniProt P97438, G152I)", "T6 sequence (P97438 1-411 isoform P97438-2 G137I)": "T1 sequence (P97438 16-426) with V1M, G137I", "assay": "Two-electrode voltage clamp in Xenopus oocytes, G137I mutant", "format": "cell-based, Murine"}, "K2P9.1 (TASK-3)": {"biological_target": "K2P9.1 (TASK-3) (Mus musculus, UniProt Q3LS21)", "sequence (Q3LS21 whole entry)": "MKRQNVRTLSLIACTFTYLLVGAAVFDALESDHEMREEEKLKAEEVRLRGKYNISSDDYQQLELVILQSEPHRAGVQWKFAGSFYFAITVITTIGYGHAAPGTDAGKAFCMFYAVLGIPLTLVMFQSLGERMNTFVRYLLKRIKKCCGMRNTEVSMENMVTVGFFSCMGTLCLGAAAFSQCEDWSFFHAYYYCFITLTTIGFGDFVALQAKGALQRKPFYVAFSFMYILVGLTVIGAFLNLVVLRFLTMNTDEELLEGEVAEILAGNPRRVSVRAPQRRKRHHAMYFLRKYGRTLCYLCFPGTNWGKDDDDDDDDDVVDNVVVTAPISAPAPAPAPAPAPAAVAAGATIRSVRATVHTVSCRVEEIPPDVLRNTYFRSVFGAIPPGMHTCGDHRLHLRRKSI", "assay": "Two-electrode voltage clamp in Xenopus oocytes, K2P9.1", "format": "cell-based, Murine", "in_short": "as §1"}, "K2P10.1 (TREK-2)": {"biological_target": "T7, K2P10.1 (TREK-2) (Mus musculus, UniProt Q8BUW1)", "T7 sequence (Q8BUW1 1-535)": "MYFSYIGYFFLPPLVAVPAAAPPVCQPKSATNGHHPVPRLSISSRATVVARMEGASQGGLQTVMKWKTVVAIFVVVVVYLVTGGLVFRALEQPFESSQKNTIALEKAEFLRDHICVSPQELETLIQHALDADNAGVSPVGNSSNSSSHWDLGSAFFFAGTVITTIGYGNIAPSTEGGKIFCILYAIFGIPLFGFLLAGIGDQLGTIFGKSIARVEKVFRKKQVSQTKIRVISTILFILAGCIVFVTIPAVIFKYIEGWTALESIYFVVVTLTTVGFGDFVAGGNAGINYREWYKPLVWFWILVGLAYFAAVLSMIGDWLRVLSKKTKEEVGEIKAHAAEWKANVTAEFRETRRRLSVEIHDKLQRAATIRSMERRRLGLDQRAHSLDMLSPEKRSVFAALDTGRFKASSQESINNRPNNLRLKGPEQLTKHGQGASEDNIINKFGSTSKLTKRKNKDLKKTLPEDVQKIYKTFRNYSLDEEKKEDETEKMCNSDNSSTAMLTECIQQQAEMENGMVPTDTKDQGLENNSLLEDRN", "assay": "Two-electrode voltage clamp in Xenopus oocytes, K2P10.1", "format": "cell-based, Murine", "in_short": "as §1"}, "K2P2.1 (TREK-1) [3]": {"biological_target": "T2, K2P2.1 (TREK-1)", "assay": "Two-electrode voltage clamp in Xenopus oocytes, K2P2.1", "format": "cell-based, Murine"}, "K2P2.1 (TREK-1) [4]": {"biological_target": "T2, K2P2.1 (TREK-1)", "assay": "Excised membrane patches", "format": "cell-based, Murine", "conditions": "0 mV, 20 μM"}, "K2P5.1 (TASK-2)": {"biological_target": "T8, K2P5.1 (TASK-2) (Mus musculus, UniProt F6V9U5)", "T8 sequence (F6V9U5 1-502)": "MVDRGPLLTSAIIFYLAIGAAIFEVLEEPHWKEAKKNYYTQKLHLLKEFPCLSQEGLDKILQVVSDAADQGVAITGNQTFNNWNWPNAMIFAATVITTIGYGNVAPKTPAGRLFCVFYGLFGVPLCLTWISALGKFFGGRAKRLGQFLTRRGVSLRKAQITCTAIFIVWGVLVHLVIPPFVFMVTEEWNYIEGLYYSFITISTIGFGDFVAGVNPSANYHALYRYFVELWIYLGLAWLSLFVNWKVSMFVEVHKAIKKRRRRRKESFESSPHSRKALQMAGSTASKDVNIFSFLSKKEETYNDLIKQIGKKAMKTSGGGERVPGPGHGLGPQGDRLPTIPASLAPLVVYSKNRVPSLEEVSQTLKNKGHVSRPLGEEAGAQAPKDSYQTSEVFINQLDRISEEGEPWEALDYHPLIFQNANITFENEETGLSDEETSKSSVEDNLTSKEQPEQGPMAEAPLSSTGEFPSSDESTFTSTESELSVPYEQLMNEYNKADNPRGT", "assay": "Two-electrode voltage clamp in Xenopus oocytes, K2P5.1", "format": "cell-based, Murine", "conditions": "at 100 μM compound", "in_short": "as §1"}, "[5]": {"conditions": "whole-cell, HEK-293T, 0 mV, 20 μM"}}, "note": "Substitutions are numbered along the chain they refer to. “And” between values parts separate entries of the source, which are not always exact repeats. Equal entries are not always repeated."}
{"smiles": "ClC(Cl)Cl", "note": "[chloroform]", "values": [{"measurement": "reported activation (fold)", "setting": "K2P2.1 (TREK-1) [1]", "value": 5.5, "unit": "fold"}]}
{"smiles": "CC1(C)c2cc(Cl)ccc2N(CCc2nnn[nH]2)c2ccc(Cl)cc21", "note": "[ML67-33, 2,7-dichloro-9,9-dimethyl-10-[2-(1H-tetrazol-5-yl)-ethyl]-9,10-dihydro-acridine]", "values": [{"measurement": "EC50", "setting": "K2P2.1 (TREK-1)-3G", "value": "49.4 ± 1.1", "unit": "µM"}, {"measurement": "H (cooperativity coefficient from the Hill equation)", "setting": "K2P2.1 (TREK-1)-3G", "value": "2.2 ± 0.4"}, {"measurement": "Emax (fold)", "setting": "K2P2.1 (TREK-1) [2]; HEK293 cells", "value": "11.4 ± 1.1", "unit": "fold"}, {"measurement": "H (cooperativity coefficient from the Hill equation)", "setting": "K2P2.1 (TREK-1) [2]; HEK293 cells", "value": "2.3 ± 0.7"}, {"measurement": "Emax", "setting": "K2P2.1 (TREK-1) [2]; HEK cells, at 100 μM", "value": "11.4 ± 1.1"}, {"measurement": "half-maximal activation time (t1/2act)", "setting": "K2P2.1 (TREK-1) [2]; [5]", "value": "4.1 ± 0.5", "unit": "s"}, {"measurement": "time of return to baseline following washout (t1/2wash)", "setting": "K2P2.1 (TREK-1) [2]; [5]", "value": "3.9 ± 0.5", "unit": "s"}, {"measurement": "effect on Kv7.2 (KCNQ2) (in words)", "setting": "Kv7.2 (KCNQ2)", "value": "no effect"}, {"measurement": "Emax (fold)", "setting": "K2P3.1 (TASK-1)", "value": "1.1 ± 0.0 fold and 1.1 ± 0.1 ^d fold"}, {"measurement": "H (cooperativity coefficient from the Hill equation)", "setting": "K2P4.1 (TRAAK)", "value": "1.8 ± 0.4"}, {"measurement": "Emax (fold)", "setting": "K2P4.1 (TRAAK); at 100 μM compound", "value": "14.7 ± 1.12 fold and 14.7 ± 1.1 fold and 14.7 ± 1.1 ^d fold"}, {"measurement": "Emax (fold)", "setting": "K2P2.1 (TREK-1) W275S", "value": "5.1 ± 0.6", "unit": "fold"}, {"measurement": "H (cooperativity coefficient from the Hill equation)", "setting": "K2P2.1 (TREK-1) W275S", "value": "1.6 ± 0.7"}, {"measurement": "Emax (fold)", "setting": "K2P18.1 (TRESK)", "value": "0.9 ± 0.1 fold and 0.9 ± 0.1 ^d fold"}, {"measurement": "response to activation (in words)", "setting": "K2P2.1 (TREK-1) G137I", "value": "completely resistant"}, {"measurement": "Emax (fold)", "setting": "K2P2.1 (TREK-1) G137I; at 150 μM", "value": "0.9 ± 0.1", "unit": "at 150 μM fold"}, {"measurement": "Emax", "setting": "K2P9.1 (TASK-3); at 100 μM", "value": "1.7 ± 0.3"}, {"measurement": "Emax (fold)", "setting": "K2P9.1 (TASK-3); at 150 μM", "value": "2.1 ± 0.4", "unit": "at 150 μM fold"}, {"measurement": "Emax (fold)", "setting": "K2P10.1 (TREK-2)", "value": "11.4 ± 1.8", "unit": "fold"}, {"measurement": "H (cooperativity coefficient from the Hill equation)", "setting": "K2P10.1 (TREK-2)", "value": "1.6 ± 0.6"}, {"measurement": "Emax", "setting": "K2P10.1 (TREK-2); at 100 μM", "value": "11.4 ± 1.8"}, {"measurement": "improved potency (fold)", "setting": "K2P2.1 (TREK-1) [3]; EC50 compared to ML67-18", "value": 5, "unit": "fold"}, {"measurement": "H (cooperativity coefficient from the Hill equation)", "setting": "K2P2.1 (TREK-1) [3]; Xenopus oocytes", "value": "3.6 ± 0.4"}, {"measurement": "Emax (fold)", "setting": "K2P2.1 (TREK-1) [3]; Xenopus oocytes, at 100 μM compound", "value": "11.1 ± 0.4", "unit": "fold"}, {"measurement": "Emax (fold)", "setting": "K2P2.1 (TREK-1) [3]; Xenopus oocytes, normalized to basal activity", "value": "11.1 ± 0.4 fold and ~11 fold"}, {"measurement": "t1/2act", "setting": "K2P2.1 (TREK-1) [4]; inside-out patch", "value": "10.8 ± 1.3", "unit": "s"}, {"measurement": "t1/2wash", "setting": "K2P2.1 (TREK-1) [4]; inside-out patch", "value": "22.0 ± 5.1", "unit": "s"}, {"measurement": "t1/2act", "setting": "K2P2.1 (TREK-1) [4]; outside-out patch", "value": "4.6 ± 0.9", "unit": "s"}, {"measurement": "t1/2wash", "setting": "K2P2.1 (TREK-1) [4]; outside-out patch", "value": "3.1 ± 0.7", "unit": "s"}, {"measurement": "Emax (fold)", "setting": "K2P5.1 (TASK-2)", "value": "2.0 ± 0.1", "unit": "fold"}]}
